# Screening results (PubChem BioAssay)
# CXCR6 block: CXCR6 (human) receptor inhibition | CHO-K1 PathHunter CXCR6 beta-arrestin, luminescence | 360,000 tested, 0.36% active | O00574 | inhibition, % at 20 µM | AID 602244; in the data active = inhibition above about 34%, passing the limit was not always enough;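 note: antagonist mode with CXCL16 agonist at 10 nM final; 0% = 10 nM CXCL16 with DMSO and 100% = unstimulated wells without agonist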
# APJ antagonist: APJ receptor antagonism; inhibition, % at 20 µM; CHO-K1 APJ beta-arrestin complementation, luminescence; 330,000 tested, 0.32% active; AID 2521;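 active = inhibition above about 40% at 20 µM, limit read from the data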;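 note: cells challenged with 10 nM apelin-13 agonist together with compound; plate controls were apelin-13 plus DMSO wells for no effect and DMSO wells lacking apelin-13 for full effect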
# APJ agonist: APJ receptor agonism | P35414 | 330,000 tested, 0.11% active | CHO-K1 APJ PathHunter beta-arrestin, luminescence; 0% DMSO wells, 100% apelin | AID 2520 | activation, % at 20 µM;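 active = activation more than six SD over the plate average, tested at 20 µM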;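 note: 0% = DMSO alone and 100% = apelin-13 at 10 nM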
#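 system = engineered CHO-K1 APJ arrestin reporter cells | input = 1000 cells per well | timing = overnight seeding, 90 min compound at 25 °C, 1 h detection | measured by = enzyme-fragment complementation luminescence | read-out = beta-arrestin recruitment to APJ as agonist activity, luminescent signal | control set = negative DMSO alone, positive Apelin-13 at 10 nM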
# CCR6 antagonist: CCR6 (human) receptor antagonism; P51684; CHO-K1 CCR6 PathHunter beta-arrestin, luminescence, CCL20-stimulated; inhibition, % at 20 µM; 340,000 tested, 0.49% active;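 active = compounds whose inhibition of the agonist-driven luminescence signal at 20 µM reaches about 50%, limit read from the data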;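 note: cells stimulated with CCL20 at 14 nM final; plate controls were DMSO with CCL20 for no effect and DMSO without agonist for full effect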
# HTR2A ag: activates the mouse 5-HT2A serotonin receptor; P35363; CHO-K1 mHTR2A beta-arrestin complementation, luminescence; percent of 30 µM serotonin response; activation, % at 7.6 µM; 360,000 tested, 0.66% active; AID 624169;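 active = activation above a run cutoff, the mean activation of all tested compounds plus 3 SD, cut at about 14% in these data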;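 note: 0% = plate median of compound wells and 100% = 30 µM serotonin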
# EBI2 block: blocks human EBI2 receptor beta-arrestin signaling | P32249 | EBI2 beta-arrestin recruitment, luminescence, 7a,25-OHC stimulated | inhibition, % at 5 µM | 360,000 tested, 0.81% active | AID 651636; in the data active = inhibition above about 38%;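 note: enzyme fragment complementation signal reports receptor beta-arrestin coupling in cells; 0% = agonist plus DMSO wells and 100% = wells without agonist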
# Target sequence (P32249 whole entry, looked up, the tested form may be a part): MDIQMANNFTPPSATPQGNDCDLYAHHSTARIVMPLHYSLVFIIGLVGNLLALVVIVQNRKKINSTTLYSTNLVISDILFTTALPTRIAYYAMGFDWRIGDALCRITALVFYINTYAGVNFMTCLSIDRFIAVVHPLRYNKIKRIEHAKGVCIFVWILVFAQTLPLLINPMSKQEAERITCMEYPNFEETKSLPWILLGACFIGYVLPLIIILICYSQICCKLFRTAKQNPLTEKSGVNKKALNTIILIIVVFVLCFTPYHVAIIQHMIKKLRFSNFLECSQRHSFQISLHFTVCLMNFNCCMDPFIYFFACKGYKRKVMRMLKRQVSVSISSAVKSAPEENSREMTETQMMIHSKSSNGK
# EBI2 conf: confirmation of human EBI2 receptor antagonists | 2,400 tested, 29% active | EBI2 beta-arrestin luminescence, 7a,25-OHC antagonism | inhibition, % at 5 µM | shares compounds with EBI2 block;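 active = inhibition of at least 50%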
# EBI2 ag: EBI2 agonism counter-screen | shares compounds with EBI2 block | 2,400 tested, under 10 active | EBI2-expressing cells, agonist mode, luminescence, 60 min; 0% vehicle, 100% 7α,25-dihydroxycholesterol control | activation, % at 5 µM;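 active = activation of at least 50%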
# bGal counter: counter-screen for EBI2 antagonists: E. coli beta-galactosidase inhibition. shares compounds with EBI2 block. purified beta-galactosidase, luminescent Galacton Star, 15 min. inhibition, % at 5 µM. 2,400 tested, 1% active;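 active = replicate-average signal at least 3 plate SD below neutral wells, shown as high inhibition, flagging enzyme-inhibiting false positives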;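 note: 0% = DMSO wells with enzyme and 100% = wells lacking enzyme; higher means stronger loss of beta-gal luminescence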
# The depositor's hits bear a star; . = not tested or not shown. The list is not random: actives were taken first. Their share in the collection is about 2.1%.
SMILES,CXCR6 block,APJ antagonist,APJ agonist,CCR6 antagonist,HTR2A ag,EBI2 block,EBI2 conf,EBI2 ag,bGal counter
COc1cc2c(cc1O)C(Cc1ccc(O)cc1)[N+](C)([O-])CC2 (configuration not stated),-3,-1,4,0,2,4,.,.,.
C[C@@H](C(=O)Nc1ccc2ccccc2c1)[C@H]1C[C@]1(C)[C@H](NC(=O)c1cccnc1)c1ccccc1,.,10,-2,8,.,.,.,.,.
CCc1ccc(OCC(=O)NNC(=O)CSc2ncnc3sc(C)c(C)c23)cc1,-2,9,-2,2,-5,70*,35,2,3
CCOc1ccc(Br)cc1S(=O)(=O)Nc1ccc(C(=O)Nc2ccc(C)cc2)cc1,-21,5,1,1,-3,56*,18,-1,-10
CCN1C(=O)CS/C1=N\S(=O)(=O)c1ccc(Cl)cc1,-2,-8,-6,13,0,-1,.,.,.
COc1ccc(OCC(=O)N2CCN(C(=O)COc3ccc(Br)cc3)CC2)cc1,4,0,0,5,2,80*,56*,0,9
CC(=O)c1ccc(-n2nnnc2SCC(=O)Nc2cccc(NC(=O)c3ccco3)c2)cc1,4,2,0,8,-3,-8,.,.,.
CC1(C(=O)Nc2cnc3ccccc3c2)CCN1C(=O)c1ccccc1CCc1ccccc1 (configuration not stated),8,.,.,.,-6,48*,37,0,-17
CC(C)Nc1nc(NCCOc2ccccc2Cl)c2sc(-c3ccccc3)cc2n1,9,.,.,.,-4,52*,30,0,-15
O=C(Nc1ccc([N+](=O)[O-])cc1)c1cccc([N+](=O)[O-])c1,-12,.,.,.,-4,-1,.,.,.
COc1ccc(CNC(=O)/C=C/c2ccc(OCCCF)cc2)cc1OC,6,-4,3,6,-1,-2,.,.,.
Cc1ccc(-c2cc(C(=O)N3CCOCC3)no2)cc1,9,9,-1,-7,1,6,.,.,.
CCOc1ccc(NC(=S)Nc2cccc3ccccc23)cc1,-3,-111,23,3,-1,56*,29,-2,-5
COc1ccccc1N1CCN(C(=O)Nc2cccc(Cl)c2)CC1,-7,22,-3,5,-3,12,.,.,.
COc1ccc(CCC(=O)NCCc2ccc(Cl)cc2)cc1,2,8,-6,10,5,43*,27,1,2
NC(=O)c1ccsc1NC(=O)COC(=O)c1ccc(Cl)nc1,-2,-38,-3,5,1,-2,.,.,.
Cc1nc(SCC(=O)NCC2CCCO2)c2c3c(sc2n1)CCCC3 (configuration not stated),-3,16,0,23,1,6,.,.,.
COc1ccc(OCC(=O)Nc2ccc(N3CCOCC3)cc2)cc1,7,12,4,0,0,84*,79*,-1,-6
C/C(=N/NC(=O)c1ccncc1)C1=C(O)CC(C)(C)CC1=O,25,0,-1,5,5,-8,.,.,.
Cc1nc(CS(=O)(=O)c2ccc(Cl)cc2)cc(Sc2ccccc2Cl)n1,6,-18,0,0,-3,71*,47,0,3
CN(C)c1cccc(NC(=O)C2(C)CC2(Cl)Cl)c1 (configuration not stated),3,-12,3,1,0,7,.,.,.
COc1cc(Cl)c(C)cc1NC(=O)c1ccc2c(SCC(=O)O)c3c(nc2c1)CCCC3,3,12,-4,4,2,-8,.,.,.
O=S(=O)(c1ccc(NC(=S)Nc2ccc(OC(F)F)cc2)cc1)N1CCOCC1,6,-6,-1,12,5,49*,45,0,-3
CN(Cc1ccccc1)C(=O)c1cc2cc(F)ccc2[nH]1,5,-2,0,10,-3,55*,58*,0,7
O=C(COc1ccc(Br)cc1)N1CCN(c2ccc([N+](=O)[O-])c(N3CCCCC3)c2)CC1,14,8,1,15,5,77*,57*,-1,9
SMILES,CXCR6 block,APJ antagonist,APJ agonist,CCR6 antagonist,HTR2A ag,EBI2 block,EBI2 conf,EBI2 ag,bGal counter
O=C(COc1ccc(-c2ccccc2)cc1)N1CCN(C(=O)c2cccnc2)CC1,0,3,0,-11,3,2,.,.,.
CCc1ccc(NC(=O)CCNS(=O)(=O)c2cccc3nonc23)cc1,-3,-1,-2,-21,-2,4,.,.,.
O=C(COc1ccc(Cl)cc1)N1CCN(C(=O)c2cccs2)CC1,10,-7,-1,9,14,80*,49,0,7
CCOc1ccc(CCN2C(=S)N([C@@H](CC(C)C)CN3CCC[C@@H]3CN3C(=S)NC[C@@H]3CC(C)C)C[C@@H]2Cc2ccc(O)cc2)cc1,10,.,.,.,-4,47*,23,0,4
COc1ccc(-n2ncc(C(=O)N3CCN(c4ccc(F)cc4)CC3)c2C)cc1,-9,-6,-3,8,-3,-5,.,.,.
Cc1ccc(CNC(=O)C2=CCN(S(=O)(=O)c3ccc(C)cc3)CC2)cc1,-2,7,2,.,-5,66*,29,2,5
CCOc1ccc(NC(=O)CS(=O)CC(=O)Nc2cccnc2)cc1 (configuration not stated),0,8,-2,4,1,-6,.,.,.
Cn1c(SCc2nc3ccccc3[nH]2)nnc1-c1ccccn1,1,-12,-5,12,4,-1,.,.,.
Cc1cccc(C)c1N(CC(=O)Nc1cc(Cl)ccc1Oc1ccccc1)S(C)(=O)=O,5,16,-1,12,-1,47*,12,0,8
CCCCOC(=O)Nc1nnc(/C=C/c2ccc(OC)cc2)s1,-10,7,-1,11,1,55*,26,-1,-14
CCCCC(=O)NC(=S)Nc1nnn(CCC)n1,24,31,-4,39,-8,4,.,.,.
CCOc1ccc(NC(=O)CCN2C(=O)C3CCCCC3C2=O)cc1OCC (configuration not stated),0,-49,5,15,-1,3,.,.,.
Cc1cccc(N2C(=O)/C(=C\c3ccc(OC(F)F)cc3)c3ccccc3C2=O)c1,-8,-3,2,10,6,61*,49,0,4
CC1(C)CC(=O)C(C=Nc2ccc(O)c(N=CC3=C(O)CC(C)(C)CC3=O)c2)=C(O)C1,22,-11,0,-14,2,-3,.,.,.
